The target in data set [1] is T1, Neutrophil elastase (Homo sapiens) (UniProt P08246).
T1 sequence (whole entry): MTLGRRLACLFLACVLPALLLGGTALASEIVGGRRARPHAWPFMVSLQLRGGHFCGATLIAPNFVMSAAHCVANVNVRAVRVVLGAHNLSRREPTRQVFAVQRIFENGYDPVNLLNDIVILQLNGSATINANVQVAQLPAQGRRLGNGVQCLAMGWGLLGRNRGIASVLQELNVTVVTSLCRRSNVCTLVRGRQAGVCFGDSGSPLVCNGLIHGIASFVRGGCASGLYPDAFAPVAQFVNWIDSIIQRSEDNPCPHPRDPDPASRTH
The data set is described as follows: Inhibition of human leukocyte elastase at 25 uM assessed as Kinact/Ki ratio incubated for 15 mins by spectrofluorometry.

Data set [2] is filed under the species Homo sapiens. The experiment in a line: Selectivity ratio of Kinact/Ki ratio for human leukocyte elastase to Kinact/Ki ratio for chymotrypsin.
The target of data set [3] is Pancreatic elastase (Sus scrofa) (UniProt P08419+P00772). The data set is described as follows: Inhibition of porcine pancreatic elastase at 25 uM assessed as Kinact/Ki ratio incubated for 15 mins by spectrofluorometry. The data set is classed as protein assay.
Data set [4] is described as follows: Inhibition of chymotrypsin at 25 uM assessed as Kinact/Ki ratio incubated for 15 mins by spectrofluorometry.
Data set [5] in a line: Inhibition of trypsin at 25 uM assessed as Kinact/Ki ratio incubated for 15 mins by spectrofluorometry.
For data set [6], the target named is T1, Neutrophil elastase (Homo sapiens). The data set is described as follows: Irreversible inhibition of human leukocyte elastase assessed as recovery of enzyme activity using MeOSuc-AAPV-AFC substrate at 200 uM treated for 15 mins followed by dialysis measured up to 50 days by fluorescence assay. Further details: scale not given: the % may be the effect or the level left.

Data set [7] is described as follows: Selectivity ratio of Kinact/Ki ratio for porcine pancreatic elastase to Kinact/Ki ratio for human leukocyte elastase.
Data set [8] is filed under the species Homo sapiens. The experiment in a line: Selectivity ratio of Kinact/Ki ratio for chymotrypsin to Kinact/Ki ratio for human leukocyte elastase.
Data set [9] in a line: Half life in pH 7.4 PBS buffer at […] incubated at 37 degC by HPLC. The class given is physicochemical.
A short description of data set [10]: Solubility in pH 7.4 PBS buffer at […] incubated at 37 degC by HPLC. The data set is classed as physicochemical.
Data set [11] can be described thus: Half life in 80% human plasma at […] incubated at 37 degC by HPLC. The class given is ADME, cell-free. An outline of the steps:
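DMSO stock (50 mM) added to freshly isolated pooled healthy-donor human plasma diluted to 80% with PBS pH 7.4, final 3 mg/mL or 0.1 mg/mL; incubated 37 °C; compound remaining monitored by HPLC over time to give half-life.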

The nature of data set [12]: Solubility in 80% human plasma at […] incubated at 37 degC by HPLC. The class given is ADME, cell-free.
Data set [13] can be described thus: Drug degradation in pH 7.4 PBS buffer assessed as compound hydrolysis at […] measured after 48 hrs at 37 degC by HPLC. The class given is physicochemical. The conditions noted are these: read-out: Drug degradation.
Data set [14] is described as follows: Chemical stability in pH 7.4 PBS buffer assessed as compound remaining at […] measured after 6 days at 37 degC by HPLC. The data set is classed as physicochemical. The conditions noted are these: read-out: Stability.

Some results are limits rather than exact numbers.

For the compound `COC(=O)c1cccc(OP(=O)(Oc2cccc(C(=O)OC)c2)C(CC(C)C)NC(=O)[C@@H]2CCCN2C(=O)[C@@H](NC(=O)OC(C)(C)C)C(C)C)c1` (stereo not given in full), the Ratio in [1] was 122000 M⁻¹ s⁻¹; in the data set filed under Homo sapiens [2], over 1.3; in [3] it was 76900 M⁻¹ s⁻¹; in data set [4], 166000 M⁻¹ s⁻¹; in data set [5], 2800 M⁻¹ s⁻¹.
Turning to `CSc1ccc(OP(=O)(Oc2ccc(SC)cc2)[C@@H](NC(=O)[C@@H]2CCCN2C(=O)[C@@H](NC(=O)COc2ccc(OCC(=O)O)cc2)C(C)C)C(C)C)cc1`, the Ratio in [1] was 2.35e+06 M⁻¹ s⁻¹; in data set [3], 39200 M⁻¹ s⁻¹; in data set [4] it was 6450 M⁻¹ s⁻¹; in data set [7] it was 60; in the data set listed under Homo sapiens [8] it was 365; in [5], under 50 M⁻¹ s⁻¹. Besides, the Activity in data set [6] was 15%.
`CSc1ccc(OP(=O)(Oc2ccc(SC)cc2)[C@@H](NC(=O)[C@@H]2CCCN2C(=O)[C@@H](NC(=O)Cn2ccc(=O)n(CC(=O)O)c2=O)C(C)C)C(C)C)cc1`: the Ratio came out at 1.08e+06 M⁻¹ s⁻¹ in data set [1]; 309000 M⁻¹ s⁻¹ in [3]; 40200 M⁻¹ s⁻¹ in data set [4]; 3.5 in data set [7]; 27 in the data set filed under Homo sapiens [8]; 235 M⁻¹ s⁻¹ in [5].
On to `CSc1ccc(OP(=O)(Oc2ccc(SC)cc2)C(NC(=O)[C@@H]2CCCN2C(=O)[C@@H](NC(=O)Cn2ccc(=O)n(CC(=O)O)c2=O)C(C)C)C(C)C)cc1` (mixture of isomers), for which the Ratio in data set [1] worked out at 460000 M⁻¹ s⁻¹; in data set [3] it was 140000 M⁻¹ s⁻¹; in data set [4] it was 28300 M⁻¹ s⁻¹; in data set [5], 130 M⁻¹ s⁻¹. In addition, the half-life (in general, the time in which the quantity being followed falls by half) in data set [9] was 4.17 days; in data set [11], 273 min. Besides, the solubility in data set [10] and in data set [12] was 6.22 mM throughout.
As to `CSc1ccc(OP(=O)(Oc2ccc(SC)cc2)C(NC(=O)[C@@H]2CCCN2C(=O)[C@@H](NC(=O)Cn2cc(C)c(=O)n(CC(=O)O)c2=O)C(C)C)C(C)C)cc1` (mixture of isomers), the Ratio in [1] was 965000 M⁻¹ s⁻¹; in [3] it was 118000 M⁻¹ s⁻¹; in [4] it was 22900 M⁻¹ s⁻¹; in data set [7] it was 8.2; in the data set filed under Homo sapiens [8], 42; in data set [5], 140 M⁻¹ s⁻¹. Also, the figures for the half-life in data set [9] and in data set [11] were 4.17 days and 237 min, respectively. Further, the solubility in [10] and in [12] was 6.11 mM in each case.
As for `CSc1ccc(OP(=O)(Oc2ccc(SC)cc2)C(NC(=O)[C@@H]2CCCN2C(=O)[C@@H](NC(=O)OC(C)(C)C)C(C)C)C(C)C)cc1` (mixture of isomers), the Ratio in data set [1] was 217000 M⁻¹ s⁻¹; in data set [3], 14000 M⁻¹ s⁻¹; in data set [4], 900 M⁻¹ s⁻¹; in [7], 15; in data set [5], under 50 M⁻¹ s⁻¹. Moreover, the half-life in data set [9] was 1.17 days; in data set [11], 372 min. Further, the solubility in [10] and in [12] was 0.36 mM in each case.
As to `CSc1ccc(OP(=O)(Oc2ccc(SC)cc2)C(NC(=O)[C@@H]2CCCN2C(=O)[C@@H](NC(=O)COc2ccc(OCC(=O)O)cc2)C(C)C)C(C)C)cc1` (mixture of isomers), the Ratio is 970000 M⁻¹ s⁻¹ in data set [1]; 19100 M⁻¹ s⁻¹ in data set [3]; 4000 M⁻¹ s⁻¹ in data set [4]; 50.8 in [7]; 245 in the data set listed under Homo sapiens [8]; under 50 M⁻¹ s⁻¹ in [5]. In addition, the half-life in data set [9] was 6.25 days; in [11], 480 min. Further, the solubility in [10] and in [12] was 6.23 mM each time. Also, the degraded at 48 h in data set [13] turned out to be 16%. In data set [14], the remaining at 144 h is over 50%.
Regarding `COc1ccc(C(=O)N[C@H](C(=O)N2CCC[C@H]2C(=O)NC(C(C)C)P(=O)(Oc2ccc(SC)cc2)Oc2ccc(SC)cc2)C(C)C)cc1` (mixture of isomers), the Ratio in [1] was 304000 M⁻¹ s⁻¹; in data set [3], 4700 M⁻¹ s⁻¹; in data set [4], under 50 M⁻¹ s⁻¹; in data set [5] it was under 50 M⁻¹ s⁻¹. For the same compound, the half-life in [9] was 1.08 days; in data set [11], 228 min. Besides, the solubility in [10] and in [12] was 0.17 mM in each case.
As to `CC(C)C(NC(=O)[C@@H]1CCCN1C(=O)[C@@H](NC(=O)OC(C)(C)C)C(C)C)P(=O)(Oc1ccc(C(C)(C)C)cc1)Oc1ccc(C(C)(C)C)cc1` (mixture of isomers), the Ratio in data set [1] came to 3450 M⁻¹ s⁻¹; in data set [3] it was 700 M⁻¹ s⁻¹. In addition, the inhibition in data set [4] and in [5] was under 5% throughout.
For the compound `CC(C)C(NC(=O)[C@@H]1CCCN1C(=O)[C@@H](NC(=O)OC(C)(C)C)C(C)C)P(=O)(Oc1ccccc1)Oc1ccccc1` (mixture of isomers), the Ratio in data set [1] was 46100 M⁻¹ s⁻¹; in [3] it was 22800 M⁻¹ s⁻¹; in [4] it was under 50 M⁻¹ s⁻¹; in [7] it was 2; in data set [5], under 50 M⁻¹ s⁻¹.
For `CC(C)[C@H](NC(=O)OC(C)(C)C)C(=O)N1CCC[C@H]1C(=O)NC(C)P(=O)(Oc1ccc(C(C)(C)C)cc1)Oc1ccc(C(C)(C)C)cc1` (mixture of isomers), the Ratio in data set [1], in data set [3] and in data set [4] was under 50 M⁻¹ s⁻¹ throughout. For the same compound, the inhibition (in general, the share of the control response that was lost under treatment) in [5] was under 5%.
`CC(C)c1ccc(OP(=O)(Oc2ccc(C(C)C)cc2)C(C)NC(=O)[C@@H]2CCCN2C(=O)[C@@H](NC(=O)OC(C)(C)C)C(C)C)cc1` (mixture of isomers): the figures for the Ratio in [1], in data set [3] and in data set [4] were under 50 M⁻¹ s⁻¹, 300 M⁻¹ s⁻¹ and under 50 M⁻¹ s⁻¹, respectively. For the same compound, the inhibition in data set [5] is under 5%.
Take `CCC(NC(=O)[C@@H]1CCCN1C(=O)[C@@H](NC(=O)OC(C)(C)C)C(C)C)P(=O)(Oc1ccccc1)Oc1ccccc1` (mixture of isomers): the Ratio in [1] is 7100 M⁻¹ s⁻¹; in data set [3], 12700 M⁻¹ s⁻¹; in data set [4], under 50 M⁻¹ s⁻¹; in data set [5], under 50 M⁻¹ s⁻¹.
`CCCC(NC(=O)[C@@H]1CCCN1C(=O)[C@@H](NC(=O)OC(C)(C)C)C(C)C)P(=O)(Oc1ccc(C(C)(C)C)cc1)Oc1ccc(C(C)(C)C)cc1` (mixture of isomers): the Ratio in [1] and in [3] was under 50 M⁻¹ s⁻¹ in each case. Further, the inhibition in data set [4] and in [5] was under 5% each time.
Turning to `CCCC(NC(=O)[C@@H]1CCCN1C(=O)[C@@H](NC(=O)OC(C)(C)C)C(C)C)P(=O)(Oc1ccc(SC)cc1)Oc1ccc(SC)cc1` (mixture of isomers), the Ratio in [1] worked out at 56200 M⁻¹ s⁻¹; in data set [3], 54800 M⁻¹ s⁻¹; in data set [4], 2800 M⁻¹ s⁻¹; in the data set listed under Homo sapiens [8] it was 20; in data set [5], 420 M⁻¹ s⁻¹.
Taken in the same sequence, the figures for `CCCCC(NC(=O)[C@@H]1CCCN1C(=O)[C@@H](NC(=O)OC(C)(C)C)C(C)C)P(=O)(Oc1ccc(SC)cc1)Oc1ccc(SC)cc1` (mixture of isomers) were 8100 M⁻¹ s⁻¹, 9700 M⁻¹ s⁻¹, 4250 M⁻¹ s⁻¹, 2 and under 50 M⁻¹ s⁻¹.
Consider `CCc1ccc(OP(=O)(Oc2ccc(CC)cc2)C(C)NC(=O)[C@@H]2CCCN2C(=O)[C@@H](NC(=O)OC(C)(C)C)C(C)C)cc1` (mixture of isomers), for which the Ratio in [1] was 870 M⁻¹ s⁻¹; in data set [3] it was 1100 M⁻¹ s⁻¹; in [4], under 50 M⁻¹ s⁻¹. In addition, the inhibition in data set [5] is under 5%.
On to `CCc1ccc(OP(=O)(Oc2ccc(CC)cc2)C(CC)NC(=O)[C@@H]2CCCN2C(=O)[C@@H](NC(=O)OC(C)(C)C)C(C)C)cc1` (mixture of isomers), for which the Ratio was 1380 M⁻¹ s⁻¹ in data set [1], 4210 M⁻¹ s⁻¹ in data set [3], under 50 M⁻¹ s⁻¹ in data set [4] and under 50 M⁻¹ s⁻¹ in [5].
With `CCc1ccc(OP(=O)(Oc2ccc(CC)cc2)C(NC(=O)[C@@H]2CCCN2C(=O)[C@@H](NC(=O)OC(C)(C)C)C(C)C)C(C)C)cc1` (mixture of isomers), the Ratio in data set [1] was 6800 M⁻¹ s⁻¹; in data set [3] it was 6000 M⁻¹ s⁻¹. Moreover, the inhibition in data set [4] and in data set [5] was under 5% in each case.
As for `CSc1ccc(OP(=O)(Oc2ccc(SC)cc2)C(C)NC(=O)[C@@H]2CCCN2C(=O)[C@@H](NC(=O)OC(C)(C)C)C(C)C)cc1` (mixture of isomers), the Ratio in data set [1] was 3500 M⁻¹ s⁻¹; in [3] it was 11400 M⁻¹ s⁻¹; in data set [4], under 50 M⁻¹ s⁻¹; in [5], under 50 M⁻¹ s⁻¹.
For `CSc1ccc(OP(=O)(Oc2ccc(SC)cc2)C(NC(=O)[C@@H]2CCCN2C(=O)[C@H](CC(C)C)NC(=O)OCc2ccccc2)C(C)C)cc1` (mixture of isomers), the Ratio in data set [1] came out at 86200 M⁻¹ s⁻¹; in data set [3], 1000 M⁻¹ s⁻¹; in data set [4], 800 M⁻¹ s⁻¹. Besides, the inhibition in data set [5] was under 5%.

These data come from ChEMBL document CHEMBL2163241, “Human neutrophil elastase phosphonic inhibitors with improved potency of action” (J Med Chem, 2012).
